Source: PubChem BioAssay (Broad Institute)
Most compounds without a hit are left out; they make up all but 3.8% or so of the library.
ARNT TACC3 PPI – ARNT/TACC3 interaction disruption. Q9Y6A5. AlphaScreen His-ARNT PAS-B/GST-TACC3 binding, luminescence; TACC3 fragment carries E629A point mutation. inhibition, % at 9.99 µM. actives 0.66% (n = 390,000). AID 623870;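 active = mean inhibition of replicates at least 50% and at least half of replicates each reaching 50%; inconclusive = half or more replicates reach 50% but mean below 50%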;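 note: 0% = complete ARNT plus TACC3 wells and 100% = ARNT alone without TACC3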
DENV2 CPE – protects cells from dengue virus 2 cytopathic effect. CPE inhibition, % at 9.99 µM. actives 1.7% (n = 350,000). DENV2-infected cells, cytopathic effect rescue, plate reader; in the data active = CPE inhibition above about 20%, passing the limit was not always enough; inconclusive = no clear call, values can overlap the other calls; tested in BHK-21 cells;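 note: 0% = median of neutral control wells and 100% = median of positive control wells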
SIRT5 block – sirtuin-5 (human) deacylase inhibition; Purified SirT5, succinyl-peptide AMC, trypsin-coupled fluorescence; Q9NXA8; AID 652115; inhibition, % at 15 µM; actives 1.1% (n = 330,000); in the data active = inhibition above about 15%; inconclusive = no clear call, values can overlap the other calls
Target sequence (Q9NXA8 whole entry, looked up): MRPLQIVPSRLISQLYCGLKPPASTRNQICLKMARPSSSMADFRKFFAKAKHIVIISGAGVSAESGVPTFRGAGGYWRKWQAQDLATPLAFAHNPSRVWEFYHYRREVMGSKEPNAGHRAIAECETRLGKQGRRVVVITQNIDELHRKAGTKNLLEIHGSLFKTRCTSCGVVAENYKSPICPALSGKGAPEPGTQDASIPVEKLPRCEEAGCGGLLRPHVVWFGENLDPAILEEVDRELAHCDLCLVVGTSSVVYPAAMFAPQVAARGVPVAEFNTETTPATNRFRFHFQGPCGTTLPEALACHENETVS
FGF22 binding – shifts melting point of recombinant human FGF22. recombinant FGF22 thermal shift, SYPRO orange fluorescence; percent of sucrose octasulfate shift, DMSO zero. activity (Tm shift, normalised), % at 9.99 µM. actives 1.5% (n = 340,000). AID 651658;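 active = mean Tm shift, scaled 0 neutral to 100 positive control, at about 1.3% or above, every replicate too, limit read from the data; inconclusive = no clear call, values can overlap the other calls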
Target sequence (Q9HCT0 whole entry, looked up): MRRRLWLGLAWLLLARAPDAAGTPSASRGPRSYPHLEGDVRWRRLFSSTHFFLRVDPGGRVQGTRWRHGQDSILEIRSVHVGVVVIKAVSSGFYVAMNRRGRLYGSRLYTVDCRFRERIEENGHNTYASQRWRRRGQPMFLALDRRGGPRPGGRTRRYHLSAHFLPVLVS
FN deposit inh – fibronectin deposition inhibition. AH1F fibroblasts, Alexa488-fibronectin deposition fluorescence, overnight. inhibition, % at 12.6 µM. actives 0.086% (n = 350,000);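 active = mean inhibition across replicates of 30% or more, regardless of how many single replicates reach that level; inconclusive = mean under 30% yet at least half of replicates reach 30%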;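 note: positive control wells lacked labelled fibronectin entirely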
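Measured by – fluorescence 485/525 nm · System – AH1F fibroblast monolayer, labelled fibronectin deposition · Amount – 10000 cells per well · Buffer or medium – serum-reduced DMEM (2% serum) · Doses – single dose, pinned · Also added – fluorescent fibronectin at 24 nM final · Schedule – 1 h cell attachment, overnight exposure to compound and label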
Xi reactivation – activators of X-chromosome reactivation in mouse fibroblasts; XiGFP mouse fibroblasts, % GFP-positive cells imaging, 3 d; cells co-treated with 5-aza-dC sensitizer; scaled so ellipticine positive control = 100%; AID 743238; activation, % at 7.58 µM; actives 0.055% (n = 360,000);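 active = mean normalized replicate activation at least 10% and every replicate at or above 10%; inconclusive = only one of the two criteria met; inactive = mean below 10% and not all replicates reach 10%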;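 note: 0% = median of on-plate neutral control wells and 100% = ellipticine 6 µM median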
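System: XiGFP fibroblasts, SV40-immortalized. Medium: DMEM plus 5-aza-dC sensitizer. Doses: single point. Timing: 3 d treatment, 15 min room-temperature fixation. Control set: ellipticine 6 µM.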
Starred values were filed as active, the others as inactive; ? = inconclusive; . = no result given; + = active, no number.

SMILES | ARNT TACC3 PPI | DENV2 CPE | SIRT5 block | FGF22 binding | FN deposit inh | Xi reactivation
C[C@H]1CCCCO[C@H](CN(C)Cc2ccc(Cl)c(Cl)c2)[C@@H](C)CN([C@@H](C)CO)C(=O)c2cc(NC(=O)CCC(F)(F)F)ccc2O1 | 6.8 | 2.1 | 15.2* | -0.2 | . | 0.0
Cc1cccc(C)c1OCC(=O)NNC(=O)CCCn1c(=O)oc2ccccc21 | 3.4 | 45.1* | 2.3 | 0.0 | 1.1 | 0.3
Cc1ccc(Nc2c(-c3ccco3)nc3ccccn23)cc1 | . | 75.2* | 1.6 | -0.3 | -5.5 | 0.0
C[C@@H]1CN([C@@H](C)CO)C(=O)c2cc(NC(=O)Cc3ccccc3)ccc2O[C@H]1CN(C)Cc1ccc(Oc2ccccc2)cc1 | 5.2 | -2.5 | 11.0 | 0.1 | 11.8 | 0.1
Cc1ccc(S(=O)(=O)Nc2ccc3c(c2)C(=O)N([C@@H](C)CO)C[C@H](C)[C@@H](CN(C)S(=O)(=O)c2ccccc2)OCCCC[C@H](C)O3)cc1 | 9.1 | 19.9 | 11.9 | . | -1.5 | 0.5
C[C@@H]1CN([C@@H](C)CO)C(=O)Cc2cc(NC(=O)Nc3ccc(F)cc3)ccc2O[C@H]1CN(C)S(=O)(=O)c1ccc(Cl)cc1 | -5.2 | 0.5 | 12.4 | 0.3 | . | -0.1
COc1ccc(S(=O)(=O)Nc2ccc3c(c2)CC(=O)N([C@@H](C)CO)C[C@@H](C)[C@@H](CN(C)Cc2ccc(C(F)(F)F)cc2)O3)cc1 | -0.8 | -2.9 | 5.3 | -1.0 | -5.1 | -0.5
Cc1[nH][nH]c(=O)c1C(c1ccc(-c2ccc(Cl)c(C(=O)O)c2)o1)c1c(C)[nH][nH]c1=O | 13.0 | 8.3 | -1.0 | . | 12.5 | 0.1
COc1ccc2c3c(n(C)c2c1)[C@@H](CO)N(C(=O)CN(C)C)CC31CN(Cc2nccs2)C1 | . | -4.5 | -1.0 | -0.1 | 4.2 | 0.0
O=C(C[C@@H]1CC[C@@H](NS(=O)(=O)c2ccc(F)cc2)[C@H](CO)O1)NC1CCCCC1 | -9.2 | -4.8 | -1.0 | 0.0 | -4.9 | 0.0
C[C@H](CO)N1C[C@H](C)[C@@H](CN(C)C(=O)Nc2cccc3ccccc23)Oc2ccc(NC(=O)Cc3ccccc3)cc2C1=O | . | . | . | . | 0.7 | 0.0
CC1CCN(S(=O)(=O)c2ccc(C(=O)Nc3nnc(-c4ccncc4)o3)cc2)CC1 | . | 2.9 | 3.4 | 0.8 | -0.4 | -0.1
O=C(CCc1ccccc1)N/N=C\C1CC=CCC1 (stereo not given) | -0.5 | 3.7 | 0.1 | -0.3 | -4.4 | -0.1
CNC[C@H]1Oc2c(NS(=O)(=O)c3cn(C)cn3)cccc2C(=O)N([C@@H](C)CO)C[C@H]1C | -2.0 | 8.1 | -5.1 | -0.1 | -4.2 | 0.4
O=C(c1ccccn1)N1CC2(C1)[C@@H](c1ccccc1)[C@@H](CO)N2C(=O)CC1CC1 | . | 34.6* | -0.2 | -0.1 | . | 0.1
CN1[C@@H]2c3ccc(-c4ccccc4F)c(=O)n3C[C@@H]2[C@@H](CO)[C@@H]1C(=O)NCC(F)(F)F | 1.1 | 6.0 | -4.8 | 0.0 | . | 0.0
CC(CN1CCN(Cc2ccccc2)CC1)c1ccccc1 (stereo not given) | 3.1 | -5.5 | -0.9 | 0.0 | -7.0 | 0.1
CCOc1cc(C(c2c(C)[nH][nH]c2=O)c2c(C)[nH][nH]c2=O)cc([N+](=O)[O-])c1O | + | 0.9 | 2.0 | 0.0 | 6.3 | 0.0
O=C(c1ccccc1)c1cccs1 | . | -7.4 | -3.7 | 43.2* | -1.5 | 0.3
Cc1ccc(C2CC(c3cccs3)=NN2C(=O)c2ccco2)o1 (stereo not given) | -5.0 | 6.8 | 2.7 | 44.3* | 1.2 | 0.0
C[C@@H]1CCCCO[C@@H](CN(C)C(=O)Cc2ccccc2)[C@@H](C)CN([C@@H](C)CO)C(=O)c2cc(NC(=O)Nc3ccc(F)cc3)ccc2O1 | -3.2 | -4.4 | 32.0* | -1.0 | . | -0.3
C[C@H]1CN([C@@H](C)CO)C(=O)c2cc(C#Cc3ccccc3F)cnc2O[C@H]1CN(C)C(=O)C1CCOCC1 | -6.0 | -10.7 | 1.6 | -0.1 | 5.1 | 0.5
Clc1ccc(OCc2nc(-c3ccccn3)no2)c(Br)c1 | -8.7 | ? | -6.7 | -0.4 | 7.1 | 0.6
C[C@H]1CCCCO[C@H](CN(C)S(=O)(=O)c2ccccc2)[C@@H](C)CN([C@@H](C)CO)C(=O)c2cc(NC(=O)NC3CCCCC3)ccc2O1 | 7.2 | 1.9 | 0.7 | -0.1 | 3.2 | 0.3
Cc1ccccc1S(=O)(=O)N1CC[C@@H]2[C@@H](CO)N(C)c3ccc(-c4cccc(F)c4)cc3[C@@H]21 | 14.7 | 44.4* | . | -0.2 | 10.4 | 0.1
SMILES | ARNT TACC3 PPI | DENV2 CPE | SIRT5 block | FGF22 binding | FN deposit inh | Xi reactivation
O=C(O)c1ccccc1NS(=O)(=O)c1ccc(N/N=C/c2cccc(O)c2O)c([N+](=O)[O-])c1 | -7.0 | 7.9 | 13.5 | 0.4 | 1.1 | -0.1
Cc1cccc(-c2cc(NCCc3cccnc3)n3nccc3n2)c1 | . | 2.8 | . | 43.2* | 8.7 | 0.2
CCCCCCC(=O)O | -0.1 | 58.1* | 0.3 | -0.1 | . | .
CO[C@H]1CN(C)C(=O)c2cc(NS(C)(=O)=O)ccc2OC[C@@H](C)N(C(=O)CN(C)C)C[C@@H]1C | -7.0 | -2.0 | -4.6 | -0.3 | -11.1 | 0.4
Cc1noc(C)c1NC(=O)Nc1ccc2c(c1)C(=O)N([C@H](C)CO)C[C@@H](C)[C@@H](CN(C)C(=O)Nc1ccccc1)OCCCC[C@@H](C)O2 | -6.4 | 22.6* | -4.0 | -0.4 | -7.3 | 0.3
CN1c2ccc(-c3ccccc3F)cc2[C@@H]2[C@@H](CCN2C(=O)c2cccc(F)c2)[C@@H]1CO | 1.9 | 75.7* | . | -0.5 | -14.6 | 0.2
CCOC(=O)/C=C(\C)Sc1cc(O)c2ccccc2c1O | 76.8* | -2.4 | 1.5 | -0.3 | 8.3 | 0.1
C[C@@H]1CN([C@H](C)CO)C(=O)c2cc(NC(=O)C3CC3)ccc2O[C@@H]1CN(C)C(=O)Nc1ccc(F)cc1 | -3.9 | ? | 1.3 | 0.2 | . | 0.1
COc1ccccc1CCNS(=O)(=O)CCNC(=O)c1ccc2c(c1)OCO2 | 1.5 | 39.8* | -0.4 | -0.1 | -1.3 | 0.1
Cc1ccc(S(=O)(=O)NC2CCN(Cc3ccc(OCCO)cc3)CC2)cc1 | 19.7 | -2.5 | -2.4 | -0.5 | . | .
O=C(C[C@@H]1CC[C@@H](NC(=O)CC2CC2)[C@@H](CO)O1)NCC(F)(F)F | -14.5 | 61.8* | -0.2 | -0.2 | -11.4 | 0.4
CC(/C=N/N1CCN(c2ccccn2)CC1)=C\c1ccccc1 | 2.0 | 22.8* | -3.9 | 0.0 | 2.7 | 0.0
COc1ccc(S(=O)(=O)N(C)C[C@@H]2OCCCC[C@H](C)Oc3ccc(NC(=O)c4ccccc4)cc3C(=O)N([C@@H](C)CO)C[C@H]2C)cc1 | 11.7 | 6.8 | 2.3 | 1.0 | . | -0.9
CC1=C(C(=O)N(C(C)C)C(C)C)CC(CC(=O)NCCN2CCOCC2)C(=O)N1CCCN1CCCC1=O (stereo not given) | . | 8.1 | 16.3* | -0.3 | 0.6 | -0.2
C=CCc1cc(/C=C2/NC(=O)NC2=O)cc(OCC)c1O | 2.2 | 6.8 | -0.7 | 43.1* | -9.9 | 0.6
